The values that follow come from ChEMBL document CHEMBL2311488 (Bioorg Med Chem Lett, 2013).

The species entered for one series is Rattus norvegicus. Briefly: in vitro. Conditions: liver microsomes. In general terms: Liver microsomes are vesicles of endoplasmic reticulum, rich in cytochrome P450 enzymes.
Series [1] has as its target T1, Neuropeptide Y receptor type 5 (Mus musculus, UniProt O70342).
T1 sequence (O70342 whole entry): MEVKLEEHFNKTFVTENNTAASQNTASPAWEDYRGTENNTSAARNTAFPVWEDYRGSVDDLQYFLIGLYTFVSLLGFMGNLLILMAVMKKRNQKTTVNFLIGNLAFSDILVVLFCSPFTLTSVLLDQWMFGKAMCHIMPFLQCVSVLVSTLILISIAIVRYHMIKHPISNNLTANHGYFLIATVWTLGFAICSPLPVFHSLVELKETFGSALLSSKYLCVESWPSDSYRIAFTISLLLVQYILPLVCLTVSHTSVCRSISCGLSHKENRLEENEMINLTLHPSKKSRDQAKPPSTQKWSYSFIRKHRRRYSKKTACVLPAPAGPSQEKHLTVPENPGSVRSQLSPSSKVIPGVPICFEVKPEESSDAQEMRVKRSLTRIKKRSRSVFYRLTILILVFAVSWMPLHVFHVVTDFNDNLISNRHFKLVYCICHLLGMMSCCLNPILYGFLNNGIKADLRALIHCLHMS
Kind of series: Displacement of [125I]PYY from mouse NPY-Y5 receptor. On the technique in general: In a radioligand displacement assay an active substance lowers the binding of a labelled ligand.

The nature of the next series: in vitro. The note with it: human, liver microsomes.
Another series can be described thus: physchem. Conditions: pH 6.8.
The test system of series [2] is Mus musculus. Briefly: Antiobesity activity in DIO mouse assessed as reduction of [cPP1to7, NPY19 to 23, Ala31, Aib32, Gln42]-induced food intake at 12.5 mg/kg, po administered 1 hr prior to [cPP1to7, NPY19 to 23, Ala31, Aib32, Gln42] induction measured after 2 hrs relative to vehicle-treated control. The series is classed as functional. Details: scale not given: the % may be the effect or the level left. In short, it runs like this: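 Mice received oral compound at 12.5 mg/kg 1 h before treatment with a Y5-selective agonist peptide. Food intake was then compared with the increase the agonist induces.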

Series [3] can be described thus: Drug uptake in mouse CSF at 0.5 mg/kg, iv at 30 mins. The series is classed as ADME, organism-based, Cerebrospinal fluid. Details: dose 0.5 mg/kg, route intravenous. The note with it: read-out: Drug uptake. In short, it runs like this:
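CSF drug concentration was measured 30 min after a 0.5 mg/kg intravenous dose.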

Series [4] deals with Mus musculus. Kind of series: Toxicity in mouse assessed as appearance of abnormal behavior at 6.25 to 25 mg/kg, po bid measured for 21 days. Conditions: in vivo, 504 h. Set-up: dose 6.25-25 mg/kg, route oral. The series is classed as organism-based. In short, it runs like this:
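Diet-induced obese mice were given compound orally for 21 days and watched for abnormal behavior during dosing.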

In series [5] the test system is Mus musculus. Kind of series: Antiobesity activity against DIO mouse assessed as reduction of body weight administered as po bid measured for 21 days. The series is classed as functional, organism-based. In short, it runs like this: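 Diet-induced obese mice were dosed orally for 21 days, with body weight gain compared against a control group (n = 7).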

In brackets after ≈: the same amount, converted by molar mass. Some results are limits rather than exact numbers.

A word on the amount remaining: it is what is left of the initial amount, in per cent. What is called IC50 is the concentration at which inhibition is half-maximal. As usually defined, the kinetic solubility is the concentration staying in solution when a stock, usually in DMSO, is diluted into the medium. For `CCS(=O)(=O)c1ccc2nc(Cc3ccc(-c4ccccc4)cc3)[nH]c2c1`, the share remaining at 0.5 h in the series listed under Rattus norvegicus worked out at 74.3%; in the series “in vitro” it was 87.6%. In series [1], the half-inhibitory concentration (IC50) is 112 nM. Also, the solubility (kinetic) in the series “physchem” worked out at 3 µM (≈ 1.13 µg/mL).
Take `CCS(=O)(=O)c1ccc2nc(OCc3cccc(Cl)c3)[nH]c2c1`: the share remaining at 0.5 h in the series filed under Rattus norvegicus came to 37.9%; in “in vitro”, 88.5%. This molecule had an IC50 in series [1] of 80.4 nM. Further, the solubility (kinetic) in “physchem” came out at 49.9 µM (≈ 17.5 µg/mL).
Taken in the same sequence, the figures for `CCS(=O)(=O)c1ccc2nc(Oc3ccc(C(F)(F)F)cc3)[nH]c2c1` were 86.9%, 95.2%, 98.1 nM and > 50 µM.
Taken in the same sequence, the figures for `CCS(=O)(=O)c1ccc2[nH]c(C(=O)c3ccc(-c4ccccc4)cc3)nc2c1` were > 99.9%, > 99.9%, 2.61 nM and 0.3 µM (≈ 0.117 µg/mL).
Taken in the same sequence, the figures for `CCS(=O)(=O)c1ccc2[nH]c(SCc3cccc(Cl)c3)nc2c1` were 0.13%, 63.7%, 12.1 nM and 27.5 µM (≈ 10.1 µg/mL).
As to `CCS(=O)(=O)c1ccc2[nH]c(Oc3ccc(-c4ccccc4)nc3)nc2c1`, the Activity in the series on Mus musculus [2] was 50.8%; with Mus musculus [4] it was “Non-toxic”; with Mus musculus [5], “Dose-dependent effect”. Besides, in series [3], the concentration at 0.5 h was 2.9 ng/mL. Also, the share remaining at 0.5 h in the series filed under Rattus norvegicus was > 99.9%; in “in vitro”, 98.6%. This molecule also showed a concentration for half-maximal inhibition (IC50) in series [1] of 2.92 nM. In the series “physchem”, this molecule had a solubility (kinetic) of 39.7 µM (≈ 15.1 µg/mL).
In the case of `CCS(=O)(=O)c1ccc2[nH]c(Oc3ccccc3C(F)(F)F)nc2c1`, the half-maximal inhibitory concentration (IC50) in series [1] was found to be 3190 nM. In addition, the solubility (kinetic) in the series “physchem” is > 50 µM.
As to `CCS(=O)(=O)c1ccc2[nH]c(Oc3ccc(-c4ccccc4)cc3)nc2c1`, the share remaining at 0.5 h in the series listed under Rattus norvegicus and in “in vitro” was > 99.9% throughout. Besides, the IC50 in series [1] came to 2.82 nM. In “physchem”, this molecule yielded a kinetic solubility of 2.5 µM (≈ 0.946 µg/mL).
For the molecule `CCS(=O)(=O)c1ccc2nc(OCC(F)(F)c3ccccc3)[nH]c2c1`, the concentration at 0.5 h in series [3] was determined as 1.7 ng/mL. The amount remaining at 0.5 h stood at 83.8% in the series listed under Rattus norvegicus and 97.9% in the series “in vitro”. The molecule further had an IC50 in series [1] of 4.39 nM. Further, the solubility (kinetic) in the series “physchem” is > 50 µM.
Turning to `CCS(=O)(=O)c1ccc2nc(OCCc3ccccc3)[nH]c2c1`, the values for the amount remaining at 0.5 h in the series filed under Rattus norvegicus and in “in vitro” were 37.6% and 88.1%, respectively. Also, the IC50 in series [1] is 25 nM. In addition, the solubility (kinetic) in the series “physchem” was > 50 µM.
Taken in the same sequence, the figures for `CCS(=O)(=O)c1ccc2[nH]c(Oc3cccc(-c4ccccc4)c3)nc2c1` were 77.3%, 29.1%, 9.55 nM and 4.2 µM (≈ 1.59 µg/mL).
As for `CCS(=O)(=O)c1ccc2[nH]c(Oc3ccc(OC(F)(F)F)cc3)nc2c1`, the fraction remaining at 0.5 h in the series filed under Rattus norvegicus came out at 91.6%; in the series “in vitro”, 92.8%. In series [1], this molecule showed a 50% inhibitory concentration (IC50) of 22.4 nM. The solubility (kinetic) in “physchem” was > 50 µM.
With `CCS(=O)(=O)c1ccc2nc(Oc3ccc(-c4ccccc4)cn3)[nH]c2c1`, the share remaining at 0.5 h was > 99.9% in the series filed under Rattus norvegicus and 89.2% in the series “in vitro”. This molecule displayed a half-maximal inhibitory concentration (IC50) in series [1] of 96.4 nM. Besides, the kinetic solubility in the series “physchem” is 45.2 µM (≈ 17.2 µg/mL).
Taken in the same sequence, the figures for `CCS(=O)(=O)c1ccc2[nH]c(Oc3cccc(C(F)(F)F)c3)nc2c1` were 88.4%, > 99.9%, 41.2 nM and > 50 µM.
Taken in the same sequence, the figures for `CCS(=O)(=O)c1ccc2[nH]c(O[C@H]3CC[C@H](c4ccccc4)CC3)nc2c1` were 93.8%, > 99.9%, 3.75 nM and 6.1 µM (≈ 2.35 µg/mL).
On to `CCS(=O)(=O)c1ccc2nc(Oc3cccc(OC(F)(F)F)c3)[nH]c2c1`, for which the results for the fraction remaining at 0.5 h in the series listed under Rattus norvegicus and in “in vitro” were 86.2% and 97.1%, respectively. The molecule also displayed an IC50 in series [1] of 7.11 nM. For the same molecule, the solubility (kinetic) in the series “physchem” was > 50 µM.
Taken in the same sequence, the figures for `CCS(=O)(=O)c1ccc2nc(C(F)(F)c3ccc(-c4ccccc4)cc3)[nH]c2c1` were 78.3%, 0.1%, 48.6 nM and 0.3 µM (≈ 0.124 µg/mL).
Taken in the same sequence, the figures for `CCS(=O)(=O)c1ccc2[nH]c(C3(c4ccc(-c5ccccc5)cc4)CC3)nc2c1` were 81.3%, 88.5%, 608 nM and 0.5 µM (≈ 0.201 µg/mL).
As to `CCS(=O)(=O)c1ccc2[nH]c(Oc3ccc(-c4ccccn4)cc3)nc2c1`, the 50% inhibitory concentration (IC50) in series [1] stood at 4.07 nM. In addition, the solubility (kinetic) in the series “physchem” is > 50 µM.
